# ChEMBL document CHEMBL1127349, “6,7,8,9-Tetrahydro-N,N-di-n-propyl-3H-benzindol-8-amines. Derivatives as potent and orally active serotonin 5-HT1A receptor agonists” (J Med Chem, 1994)
# Active and inactive are the calls of the source. The calls are words filed in the database; no cut-off is given here.
# How the values were obtained:
# [1] = test system: Rattus norvegicus; experiment: The concentration yielding a half maximal decrease of the 5-HTP was determined in rat limbic system; inactive at 11 umol/kg; type: functional, organism-based
# Procedure, shortened: (§1)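 Reserpine-pretreated (5 mg/kg sc, 18 h) male Sprague-Dawley rats, 200–300 g; compounds in saline given sc. DOPA and 5-HTP in limbic system, striatum and hemispheres measured by HPLC with electrochemical detection. Dose–response curves of 4–6 doses (n = 4) per area, fitted to variable-slope sigmoid on log data to give ED50.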
# [2] = test system: Rattus norvegicus; experiment: The concentration yielding a half maximal decrease of the DOPA was determined in rat brain hemispheres; inactive at 11 umol/kg; type: functional, organism-based; procedure, shortened: as §1
# [3] = species: Rattus norvegicus; experiment: The concentration yielding a half maximal decrease of the DOPA was determined in rat brain striatum. pED50 values in parenthesis; type: functional
# [4] = test system: Rattus norvegicus; experiment: The concentration yielding a half maximal decrease of the 5-HTP was determined in rat brain hemispheres; inactive at 11 umol/kg; type: functional, organism-based; procedure, shortened: as §1
# [5] = test system: Rattus norvegicus; experiment: The concentration yielding a half maximal decrease of the 5-HTP was determined in rat brain striatum; inactive at 11 umol/kg; type: functional, organism-based; procedure, shortened: as §1
# [6] = species: Rattus norvegicus; experiment: The concentration yielding a half maximal decrease of the DOPA was determined in rat limbic system. pED50 values in parenthesis; type: functional
# [7] = test system: Rattus norvegicus; experiment: Motor activity was measured by motility testing on injecting the compound subcutaneously into rats at the dose of 0.02 umol/kg (1a) and 3.5 umol/kg (1b)
# [8] = target: T1, 5-hydroxytryptamine receptor 1A (Rattus norvegicus, UniProt P19327); experiment: Displacement of the radioligand [3H]8-OH-DPAT from 5-hydroxytryptamine 1A receptor
# T1 sequence (P19327 whole entry): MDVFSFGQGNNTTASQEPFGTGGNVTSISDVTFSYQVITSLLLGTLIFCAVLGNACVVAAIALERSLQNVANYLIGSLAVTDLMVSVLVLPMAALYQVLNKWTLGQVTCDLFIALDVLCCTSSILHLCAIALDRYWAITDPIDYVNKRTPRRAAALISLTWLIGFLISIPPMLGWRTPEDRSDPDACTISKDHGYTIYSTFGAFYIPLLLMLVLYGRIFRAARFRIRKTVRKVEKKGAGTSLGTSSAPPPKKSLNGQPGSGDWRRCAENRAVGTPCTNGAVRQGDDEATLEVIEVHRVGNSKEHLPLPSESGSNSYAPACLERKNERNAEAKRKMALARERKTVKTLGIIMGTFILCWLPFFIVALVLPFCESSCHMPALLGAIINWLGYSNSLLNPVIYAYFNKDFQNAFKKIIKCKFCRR
# Procedure, shortened: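 Rat whole brain minus brain stem and cerebellum, washed membranes in 50 mM Tris pH 8.0 with 120 mM NaCl, 4 mM CaCl2, 4 mM MgCl2, 10 μM pargyline. Nonspecific with 10 μM 5-HT. IC50 by semilog linear regression, Ki via Cheng–Prusoff; 3–7 experiments, triplicates.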
# [9] = target: D(2) dopamine receptor (Rattus norvegicus, UniProt P61169); experiment: Displacement of the radioligand [3H]spiperone from D2 receptor
# Procedure, shortened: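 Rat striatal membranes in 50 mM potassium phosphate buffer, incubated with 0.5 nM [3H]spiperone (3 mg tissue) 10 min at 37 °C. Nonspecific binding defined with 10 μM 6,7-ADTN. IC50 converted to Ki by Cheng–Prusoff; 3–7 experiments, each concentration in triplicate.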
# [10] = species: Rattus norvegicus; experiment: The concentration yielding a half maximal decrease of the 5-HTP was determined in rat brain striatum.; type: functional
# [11] = test system: Rattus norvegicus; experiment: The concentration yielding a half maximal decrease of the DOPA was determined in rat brain hemispheres; Partial response at 50 umol/kg; type: functional, organism-based; procedure, shortened: as §1
# [12] = species: Rattus norvegicus; experiment: The concentration yielding a half maximal decrease of the 5-HTP was determined in rat brain hemispheres.; type: functional
# [13] = species: Rattus norvegicus; experiment: The concentration yielding a half maximal decrease of the 5-HTP was determined in rat limbic system.; type: functional
# [14] = species: Rattus norvegicus; experiment: The concentration yielding a half maximal decrease of the DOPA was determined in rat limbic system.; type: functional
# [15] = species: Rattus norvegicus; experiment: Log concentration to inhibit 5-HTP accumulation was determined in rat brain hemispheres; type: functional; procedure, shortened: as §1
# [16] = species: Rattus norvegicus; experiment: Log concentration to inhibit 5-HTP accumulation was determined in rat limbic system; type: functional; procedure, shortened: as §1
# [17] = species: Rattus norvegicus; experiment: Log concentration to inhibit DOPA accumulation was determined in rat brain striatum; type: functional; procedure, shortened: as §1
# [18] = species: Rattus norvegicus; experiment: Log concentration to inhibit DOPA accumulation was determined in rat limbic system; type: functional; procedure, shortened: as §1
# [19] = species: Rattus norvegicus; experiment: Log concentration to inhibit 5-HTP accumulation was determined in rat brain striatum; type: functional; procedure, shortened: as §1
# [20] = species: Rattus norvegicus; experiment: The concentration yielding a half maximal decrease of the DOPA was determined in rat brain striatum.; type: functional
# [21] = test system: Rattus norvegicus; experiment: The concentration yielding a half maximal decrease of the DOPA was determined in rat limbic system; inactive at 45 umol/kg; type: functional, organism-based
# [22] = test system: Rattus norvegicus; experiment: The concentration yielding a half maximal decrease of the DOPA was determined in rat brain hemispheres; inactive at 45 umol/kg; type: functional, organism-based; procedure, shortened: as §1
# [23] = test system: Rattus norvegicus; experiment: The concentration yielding a half maximal decrease of the DOPA was determined in rat brain striatum; inactive at 45 umol/kg; type: functional, organism-based
# [24] = test system: Rattus norvegicus; experiment: Motor activity was measured by motility testing on injecting the compound subcutaneously into rats at the dose of 12.5 uM/Kg; type: functional
# Procedure, shortened: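 Rats given reserpine 5 mg/kg sc 18 h beforehand, then test compound sc in neck (n = 4). Placed singly in photocell motility meters straight after dosing; counts recorded for 30 min, gross behaviour observed throughout. Value as counts/30 min with SEM.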
# [25] = test system: Rattus norvegicus; experiment: The concentration yielding a half maximal decrease of the DOPA was determined in rat limbic system; Partial response at 50 umol/kg; type: functional, organism-based
# [26] = test system: Rattus norvegicus; experiment: The concentration yielding a half maximal decrease of the 5-HTP was determined in rat limbic system; Partial response at 50 umol/kg; type: functional, organism-based; procedure, shortened: as §1
# [27] = test system: Rattus norvegicus; experiment: The concentration yielding a half maximal decrease of the DOPA was determined in rat brain striatum; Partial response at 50 umol/kg; type: functional, organism-based
# [28] = test system: Rattus norvegicus; experiment: The concentration yielding a half maximal decrease of the 5-HTP was determined in rat brain hemispheres; inactive at 50 umol/kg; type: functional, organism-based; procedure, shortened: as §1
# [29] = test system: Rattus norvegicus; experiment: The concentration yielding a half maximal decrease of the 5-HTP was determined in rat brain striatum; inactive at 50 umol/kg; type: functional, organism-based; procedure, shortened: as §1
# [30] = test system: Rattus norvegicus; experiment: The concentration yielding a half maximal decrease of the DOPA was determined in rat brain hemispheres; inactive at 50 umol/kg; type: functional, organism-based; procedure, shortened: as §1
# Chain of D(2) dopamine receptor (P61169 whole entry): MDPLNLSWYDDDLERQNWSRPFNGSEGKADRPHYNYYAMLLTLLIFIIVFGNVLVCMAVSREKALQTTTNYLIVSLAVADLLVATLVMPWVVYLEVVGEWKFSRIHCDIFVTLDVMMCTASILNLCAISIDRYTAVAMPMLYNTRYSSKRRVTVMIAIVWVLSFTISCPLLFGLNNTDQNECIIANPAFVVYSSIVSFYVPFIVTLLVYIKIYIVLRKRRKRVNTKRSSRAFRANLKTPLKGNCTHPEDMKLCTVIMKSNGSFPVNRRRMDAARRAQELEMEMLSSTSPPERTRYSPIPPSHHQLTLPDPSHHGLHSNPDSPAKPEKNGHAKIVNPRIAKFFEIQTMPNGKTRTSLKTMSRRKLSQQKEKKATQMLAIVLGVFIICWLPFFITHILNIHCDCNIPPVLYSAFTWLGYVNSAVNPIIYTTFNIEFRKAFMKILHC
structure (smiles),measurement,setting,value
CCCN(CCC)C1CCc2ccc(O)cc2C1 (stereo unspecified),ED50,[1],inactive
same,ED50,[2],inactive
same,ED50,[3],0.03 µmol/kg
same,ED50,[4],inactive
same,ED50,[5],inactive
same,ED50,[6],0.027 µmol/kg
same,Counts/30 min,[7],170
CCCN(CCC)C1CCc2ccc3[nH]cc(Cl)c3c2C1 (stereo unspecified),Ki,[8],12.6 nM
same,Ki,[9],317 nM
same,ED50,[10],1.7 µmol/kg
same,ED50,[11],Weak activity
same,ED50,[12],1.4 µmol/kg
same,ED50,[13],1.4 µmol/kg
same,ED50,[14],3.7 µmol/kg
same,pED50,[15],5.85
same,pED50,[16],5.86
same,pED50,[17],5.47
same,pED50,[18],5.43
same,pED50,[19],5.78
same,ED50,[20],3.4 µmol/kg
CCCN(CCC)C1CCc2cccc(O)c2C1 (stereo unspecified) [8-OH-DPAT],ED50,[21],inactive
same,ED50,[22],inactive
same,ED50,[23],inactive
same,Counts/30 min,[7],66
CCCN(CCC)C1CCc2cc3cc[nH]c3cc2C1 (stereo unspecified),Activity,[24],51 Counts 30min-1
same,ED50,[25],Weak activity
same,ED50,[26],Weak activity
same,ED50,[27],Weak activity
same,ED50,[28],inactive
same,ED50,[29],inactive
same,ED50,[30],inactive
